Measured values published in PMC5497587 (Molecular pharmaceutics, 2017).

How the values were obtained:
[1] = system: human and guinea pig smooth muscle tissue; settings: cited from earlier work
[2] = cited from earlier work
[3] = system: airway hyperresponsiveness and airway eosinophilia; settings: cited from earlier work
[4] = system: inflammatory cells in bronchoalveolar lavage fluid; assay: Inflammatory cells in BALF of ova s/c BALB/c mice; type: in vivo, mouse
Summary of the method: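 Male BALB/c mice (5–10 wk), ova-sensitised/challenged, 10 per group; dexamethasone 4 mg/kg i.p. daily for 8 days (10% DMSO/40% propylene glycol/50% PBS); test compounds 100 mg/kg b.i.d. by gavage for 5 days. BAL with 1 ml Ca/Mg-free PBS, RBC lysis, Fc block, 30 min 4 °C antibody staining. CD45+ count gives cells/ml; CCR3+/GR1+/CD4+/CD11b+ frequencies × total; mean ± SEM versus vehicle.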

[5] = system: GABAARs expressed on splenocytes; assay: Automated patch-clamp electrophysiology for splenocytes; type: cell-based, mouse; settings: splenocytes from ova s/c mice

Compound: C#Cc1ccc2c(c1)C(c1ccccc1F)=N[C@H](C)c1c(C(=O)OCC)ncn1-2 [SH-053-2′F-R-CH3]
- smooth muscle relaxation ex vivo [1]: relax human and guinea pig smooth muscle tissue
- blood brain barrier crossing [2]: can cross the blood brain barrier

Compound: C[C@@H]1C[C@H]2[C@@H]3CCC4=CC(=O)C=C[C@]4(C)[C@@]3(F)[C@@H](O)C[C@]2(C)[C@@]1(O)C(=O)CO [dexamethasone]
- AHR in ova s/c mice ([3]; dexamethasone treated ova s/c mice): reduced AHR
- CD4+ T cell population in BALF ([4]; 4 mg/kg i.p. for 8 days): significantly reduced
- CD11b+ leukocyte population in BALF ([4]; i.p. 4 mg/kg daily for 8 days): as did dexamethasone treatment
- eosinophils (CCR3+) in BALF by flow cytometry ([4]; i.p. 4 mg/kg daily for 8 days): almost completely eliminated
- reduction of white blood cells in BALF ([4]; i.p. 4 mg/kg daily for 8 days, compared with compounds 1 and 2): more pronounced

Compound: C=CCc1ccc(O)c(-c2ccc(O)c(CC=C)c2)c1 [honokiol]
- AHR and lung eosinophilia ([3]; acute and chronic administration, ova s/c mouse asthma model): reduced AHR and lung eosinophilia

Compound: NCc1cc(=O)[nH]o1 [muscimol]
- induced current change relative to current change induced by GABA [5]: around 50%
